Measured values taken from ChEMBL document CHEMBL1129311, “Antitumor agents. 166. Synthesis and biological evaluation of 5,6,7,8-substituted-2-phenylthiochromen-4-ones” (J Med Chem, 1996).
In brackets after ≈: the same amount, converted by molar mass. Activity calls are given as the source filed them. The calls are words filed in the database; no cut-off is given here.

What was measured:
A549 = test: Effective dose against 50% reduction in Human lung carcinoma (A-549) cell number after 3-day incubation.; format: functional, cell-based
[1] = target: T1, DNA topoisomerase II (Homo sapiens) (UniProt P11388+Q02880); test: Inhibitory activity against human DNA topoisomerase II at dose 100 uM; format: protein assay
Method in brief: (§1)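 Topo II activity read as ATP-dependent unknotting of P4 DNA. Test compound at 100 µM; % inhibition is relative to enzyme and DNA control reactions. VP-16 served as the reference inhibitor.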

[2] = target: T2, DNA topoisomerase 1 (Homo sapiens) (UniProt P11387); test: Inhibitory activity against human DNA topoisomerase I at dose 100 uM
T2 sequence (whole entry): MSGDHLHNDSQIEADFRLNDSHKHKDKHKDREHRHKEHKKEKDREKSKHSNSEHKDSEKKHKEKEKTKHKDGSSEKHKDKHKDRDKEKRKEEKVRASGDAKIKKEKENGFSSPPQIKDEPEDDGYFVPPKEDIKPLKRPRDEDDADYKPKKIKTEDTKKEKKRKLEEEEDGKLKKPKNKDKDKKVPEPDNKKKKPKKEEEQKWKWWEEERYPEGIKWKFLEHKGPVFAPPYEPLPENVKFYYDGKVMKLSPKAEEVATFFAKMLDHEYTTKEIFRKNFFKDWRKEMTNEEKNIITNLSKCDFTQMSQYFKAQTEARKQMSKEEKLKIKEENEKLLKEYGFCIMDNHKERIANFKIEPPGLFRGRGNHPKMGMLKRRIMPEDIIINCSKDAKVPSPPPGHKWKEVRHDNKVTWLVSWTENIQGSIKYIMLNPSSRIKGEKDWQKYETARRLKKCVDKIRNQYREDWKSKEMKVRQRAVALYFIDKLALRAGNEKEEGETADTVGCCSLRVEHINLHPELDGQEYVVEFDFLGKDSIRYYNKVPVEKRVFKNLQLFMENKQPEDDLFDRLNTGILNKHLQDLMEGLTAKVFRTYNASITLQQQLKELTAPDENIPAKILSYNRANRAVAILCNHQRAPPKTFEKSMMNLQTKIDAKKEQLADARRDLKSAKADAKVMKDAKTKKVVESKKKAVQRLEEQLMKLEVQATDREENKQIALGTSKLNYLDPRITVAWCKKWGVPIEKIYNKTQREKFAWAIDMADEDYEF
Method in brief: (§2)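 Topo I activity read as ATP-independent relaxation of supercoiled plasmid DNA. Test compound at 100 µM; % inhibition is relative to enzyme and DNA control reactions. Camptothecin served as the positive inhibitor control.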

H9 [3] = test: Effective dose against growth of HIV infected H9 lymphocytes; format: functional; settings: Homo sapiens, read-out: ED50 (the source's name)
H9 [4] = test: Inhibitory activity against growth of uninfected H9 lymphocytes; format: functional, cell-based; settings: Homo sapiens
Method in brief: (§3)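 Uninfected H9 cultures exposed to compound diluted in medium for 4 days at 37 °C. Cell density counted in a Coulter counter; IC₅₀ determined.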

HCT-8 [5] = test: Effective dose against 50% reduction in Human ileocecal carcinoma (HCT-8) cell number after 3-day incubation.; format: functional, cell-based
P388 [6] = test: Effective dose against 50% reduction in Murine leukemia (P-388) cell number after 3-day incubation; format: functional; settings: Mus musculus, P388, 72 h; read-out: ED50 (the source's name)
RPMI [7] = test: Effective dose against 50% reduction in Human melanoma (RPMI)cell number after 3-day incubation; format: functional; settings: 72 h, read-out: ED50 (the source's name)
TE-671 [8] = test: Effective dose against 50% reduction in Human CNS tumor (TE671) cell number after 3-day incubation; format: functional; settings: TE-671, 72 h, read-out: ED50 (the source's name)
[9] = Therapeutic index valued has been determined in H9 cells; format: cell-based; settings: human, read-out: Therapeutic index
KB [10] = test: Cellular protein-linked DNA breaks in KB oral carcinoma cell culture treated in triplicate at 50 uM for 1 hr; format: functional, Homo sapiens
Method in brief: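 Read-out is potassium-SDS precipitable cpm in treated KB cultures, expressed as fold.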

KB [11] = test: Effective dose against 50% reduction in Human epidermoid carcinoma of the nasopharynx (KB) cell number after 3-day incubation; format: functional; settings: 72 h, read-out: ED50 (the source's name)
[12] = target: T1, DNA topoisomerase II (Homo sapiens); test: Inhibitory activity against DNA topoisomerase II at dose 100 uM; format: protein assay; method in brief: as §1
[13] = target: T2, DNA topoisomerase 1 (Homo sapiens); test: Inhibitory activity against DNA topoisomerase I at dose 100 uM; method in brief: as §2
KB [14] = test: Effective dose against 50% reduction in Human epidermoid carcinoma of the nasopharynx (KB) cell number after 3-day incubation; - indicates inactive; format: functional, cell-based
TE-671 [15] = test: Effective dose against 50% reduction in Human CNS tumor (TE671) cell number after 3-day incubation; - indicates inactive; format: functional, cell-based
RPMI [16] = test: Effective dose against 50% reduction in Human melanoma (RPMI)cell number after 3-day incubation; - indicates inactive; format: functional, cell-based
[17] = target: T2, DNA topoisomerase 1 (Homo sapiens); test: Inhibitory activity against Human DNA topoisomerase I at dose 100 uM; method in brief: as §2
[18] = target: T1, DNA topoisomerase II (Homo sapiens); test: Inhibitory activity against Human DNA topoisomerase II at dose 100 uM; format: protein assay; method in brief: as §1
HCT-8 [19] = test: Effective dose against 50% reduction in Human ileocecal carcinoma (HCT-8) cell number after 3-day incubation; format: functional; settings: HCT-8, 72 h, read-out: ED50 (the source's name)
P388 [20] = test: Effective dose against 50% reduction in Murine leukemia (P-388) cell number after 3-day incubation; - indicates inactive; format: functional, cell-based; settings: Mus musculus
H9 [21] = test: Effective dose against growth of HIV infected H9 lymphocytes by 50%; format: functional; settings: Homo sapiens, read-out: ED50 (the source's name)
H9 [22] = test: Inhibitory activity against growth of uninfected H9 lymphocytes by 50%; format: functional, cell-based; settings: Homo sapiens; method in brief: as §3
[23] = system: Medulloblastoma tumour cell line; test: Effective dose against medulloblastoma tumor cell lines; format: functional; settings: read-out: ED50 (the source's name)
KB [24] = test: Effective dose against Human epidermoid carcinoma of the nasopharynx; - indicates inactive; format: functional, cell-based
RPMI [25] = test: Effective dose against 50% reduction in Human melanoma(RPMI) cell number after 3-day incubation; format: functional; settings: 72 h, read-out: ED50 (the source's name)

| Compound | ED50 (A549) | EC50 (H9 [3]) [µg/mL] | IC50 (H9 [4]) [µg/mL] | ED50 (HCT-8 [5]) | selectivity ratio [9] | ED50 (KB [14]) | ED50 (TE-671 [15]) | ED50 (RPMI [16]) | ED50 (P388 [20]) | other results |
| --- | --- | --- | --- | --- | --- | --- | --- | --- | --- | --- |
| CC(=O)Oc1cc2sc(-c3ccccc3)cc(=O)c2cc1OC(C)=O | inactive | 0.65 (≈ 1.83 µM) | 3 (≈ 8.47 µM) | inactive | 4.6 | – | – | – | – | inhibition [1]: 100%; inhibition [2]: 0%; EC50 (P388 [6]): 4.83 µg/mL (≈ 13.6 µM); EC50 (RPMI [7]): 5.5 µg/mL (≈ 15.5 µM); EC50 (TE-671 [8]): 4.58 µg/mL (≈ 12.9 µM); Activity (KB [10]): 1; EC50 (KB [11]): 5.5 µg/mL (≈ 15.5 µM) |
| COc1cccc(-c2cc(O)c3cc(N4CCCC4)ccc3n2)c1 | – | – | – | – | – | – | – | – | – | inhibition [12]: 0% |
| Nc1ccc2sc(-c3ccccc3)cc(=O)c2c1 | – | 7 (≈ 27.6 µM) | 7.5 (≈ 29.6 µM) | – | 1.1 | – | – | – | – | – |
| Nc1cccc2sc(-c3ccccc3)cc(=O)c12 | inactive | 20 (≈ 78.9 µM) | 50 (≈ 197 µM) | inactive | 2.5 | inactive | inactive | inactive | – | inhibition [13]: 100%; inhibition [12]: 0%; EC50 (P388 [6]): 9.31 µg/mL (≈ 36.8 µM); Activity (KB [10]): 1 |
| O=c1cc(-c2ccccc2)[s+]([O-])c2ccccc12 (configuration not stated) | inactive | – | – | – | – | – | – | – | – | inhibition [17]: 100%; inhibition [18]: 0%; EC50 (HCT-8 [19]): 5.79 µg/mL (≈ 22.8 µM); EC50 (P388 [6]): 1.18 µg/mL (≈ 4.64 µM); EC50 (RPMI [7]): 5.5 µg/mL (≈ 21.6 µM); EC50 (TE-671 [8]): 3.66 µg/mL (≈ 14.4 µM); Activity (KB [10]): 1; EC50 (KB [11]): 5.5 µg/mL (≈ 21.6 µM) |
| O=c1cc(-c2ccccc2)sc2cc(O)ccc12 | inactive | 7 (≈ 27.5 µM) | 40 (≈ 157 µM) | inactive | 5.7 | inactive | inactive | inactive | inactive | – |
| O=c1cc(-c2ccccc2)sc2ccccc12 | inactive | – | – | inactive | – | inactive | inactive | inactive | inactive | – |
| O=c1cc(-c2ccccc2)sc2ccc(O)cc12 | inactive | – | – | inactive | 4.2 | inactive | – | – | inactive | EC50 (H9 [21]): 9.5 µg/mL (≈ 37.4 µM); IC50 (H9 [22]): 40 µg/mL (≈ 157 µM); EC50 (RPMI [7]): 0.55 µg/mL (≈ 2.16 µM); EC50 (TE-671 [8]): 2.87 µg/mL (≈ 11.3 µM) |
| COc1cc(-c2oc3c(OC)c(OC)c(OC)c(O)c3c(=O)c2OC)ccc1O | – | – | – | – | – | – | – | – | – | EC50 [23]: 0.99 µg/mL (≈ 2.45 µM) |
| COc1cccc2sc(-c3ccccc3)cc(=O)c12 | inactive | – | – | inactive | 1 | – | inactive | – | inactive | EC50 (H9 [21]): 7 µg/mL (≈ 26.1 µM); IC50 (H9 [22]): 7 µg/mL (≈ 26.1 µM); ED50 (KB [24]): inactive; EC50 (RPMI [25]): 5.5 µg/mL (≈ 20.5 µM) |
| COc1ccc2c(=O)cc(-c3ccccc3)sc2c1 | inactive | – | – | – | – | – | inactive | inactive | inactive | EC50 (HCT-8 [19]): 9.16 µg/mL (≈ 34.1 µM); EC50 (KB [11]): 5.5 µg/mL (≈ 20.5 µM) |
